Results on eleven compounds are retold here after ChEMBL document CHEMBL1130283, “Synthesis and structure-activity relationships of nonaromatic taxoids: effects of alkyl and alkenyl ester groups on cytotoxicity” (J Med Chem, 1997).

In general, IC50 refers to the midpoint of a concentration-inhibition curve.

Where only a bound is given, the exact number is not on record here.

Format in all cases: functional, cell-based
Assay [1] concerns A549. The assay is described as follows: Inhibition of the growth against human non-small-lung carcinoma (A549) cell line after 72 hr exposure. Particulars: A549, 72 h.
The subject of assay [2] is HT-29. Kind of assay: Inhibition of the growth against human Colon Carcinoma (HT-29) cell line after 72 hr exposure. The conditions noted are these: HT-29, 72 h. In outline: (§1)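 SRB assay. Cells were seeded at 400/well, allowed to attach overnight, and grown in RPMI-1640 with 5% FBS and 5% Nu serum. Compounds were dissolved in DMSO, diluted in medium and applied to triplicate wells for 72 h. Cells were fixed with cold 50% TCA (1 h, 4 °C), stained with 0.4% SRB for 5 min, rinsed with 0.1% acetic acid and solubilized in 10 mM Tris pH 10.5. OD was read at 570 nm. IC50 came from a weighted sigmoid-Emax nonlinear fit.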

The test system of assay [3] is MCF7R. Kind of assay: Inhibition of the growth against human mammary carcinoma 180 fold resistant to doxorubicin (MCF-7-R) cell line after 72 hr exposure.
The subject of assay [4] is MCF7. The assay is described as follows: Inhibition of the growth against human mammary carcinoma (MCF-7) cell line after 72 hr exposure. Particulars: MCF7, 72 h. In outline: as §1
Assay [5] has as its system A121. Kind of assay: Inhibition of the growth against human Ovarian Carcinoma (A121) cell line after 72 hr exposure. Particulars: A121, 72 h. In outline:
as §1

In the case of `CC(=O)OC1C(=O)C2(C)C(O)CC3OCC3(OC(C)=O)C2C(OC(=O)C=C(C)C)C2(O)CC(OC(=O)C(O)C(CC(C)C)NC(=O)OC(C)(C)C)C(C)=C1C2(C)C` (stereo not given), the IC50 in assay [1] is 30 nM; in assay [2], 89 nM; in assay [3], > 1000 nM; in assay [4], 84 nM; in assay [5] it was 54 nM.

Regarding `CC(=O)OC1C(=O)C2(C)C(O)CC3OCC3(OC(C)=O)C2C(OC(=O)C2CCCCC2)C2(O)CC(OC(=O)C(O)C(C=C(C)C)NC(=O)OC(C)(C)C)C(C)=C1C2(C)C` (stereo not given), the IC50 in assay [1] was determined as 1.3 nM; in assay [2], 1.7 nM; in assay [3] it was 26 nM; in assay [4] it was 0.5 nM; in assay [5], 1.5 nM.

Turning to `CC(=O)OC1C(=O)C2(C)C(O)CC3OCC3(OC(C)=O)C2C(OC(=O)CC(C)C)C2(O)CC(OC(=O)C(O)C(CC(C)C)NC(=O)OC(C)(C)C)C(C)=C1C2(C)C` (stereo not given), the IC50 in assay [1] was 47 nM; in assay [2] it was 52 nM; in assay [3], 1080 nM; in assay [4], 43 nM; in assay [5], 55 nM.

Consider `CC(=O)OC1C(=O)C2(C)C(O)CC3OCC3(OC(C)=O)C2C(OC(=O)C=C(C)C)C2(O)CC(OC(=O)C(O)C(NC(=O)OC(C)(C)C)c3ccccc3)C(C)=C1C2(C)C` (stereo not given), for which the concentration for half-maximal inhibition (IC50) in assay [1] worked out at 2.9 nM; in assay [2], 3.5 nM; in assay [3], 140 nM; in assay [4], 1.1 nM; in assay [5], 2.7 nM.

In the case of `C/C=C/C(NC(=O)OC(C)(C)C)C(O)C(=O)OC1CC2(O)C(OC(=O)C3CCCCC3)C3C4(OC(C)=O)COC4CC(O)C3(C)C(=O)C(OC(C)=O)C(=C1C)C2(C)C` (stereo not given), the IC50 in assay [1] was determined as 12 nM; in assay [2], 8.5 nM; in assay [3] it was 446 nM; in assay [4], 3.2 nM; in assay [5], 6.6 nM.

Turning to `CC(=O)OC1C(=O)C2(C)C(O)CC3OCC3(OC(C)=O)C2C(OC(=O)C2CCCCC2)C2(O)CC(OC(=O)C(O)C(CC(C)C)NC(=O)OC(C)(C)C)C(C)=C1C2(C)C` (stereo not given), the IC50 turned out to be 7.7 nM in assay [1]; 5.6 nM in assay [2]; 57 nM in assay [3]; 1.8 nM in assay [4]; 3.2 nM in assay [5].

As for `CC(=O)O[C@H]1C(=O)[C@@]2(C)[C@H]([C@H](OC(=O)c3ccccc3)[C@]3(O)C[C@H](OC(=O)[C@H](O)[C@H](C=C(C)C)NC(=O)OC(C)(C)C)C(C)=C1C3(C)C)[C@]1(OC(C)=O)CO[C@@H]1C[C@@H]2O`, the IC50 in assay [1] turned out to be 0.3 nM; in assay [2], 0.6 nM; in assay [3], 12 nM; in assay [4], 0.6 nM; in assay [5], 0.5 nM.

Consider `CC(=O)OC1C(=O)C2(C)C(O)CC3OCC3(OC(C)=O)C2C(OC(=O)CC(C)C)C2(O)CC(OC(=O)C(O)C(C=C(C)C)NC(=O)OC(C)(C)C)C(C)=C1C2(C)C` (stereo not given), for which the concentration for half-maximal inhibition (IC50) in assay [1] came to 14 nM; in assay [2] it was 16 nM; in assay [3], 589 nM; in assay [4], 11 nM; in assay [5], 17 nM.

In the case of `CC(=O)OC1C(=O)C2(C)C(O)CC3OCC3(OC(C)=O)C2C(OC(=O)C2CCCCC2)C2(O)CC(OC(=O)C(O)C(NC(=O)OC(C)(C)C)c3ccccc3)C(C)=C1C2(C)C` (stereo not given), the IC50 in assay [1] was determined as 5.7 nM; in assay [2], 5.6 nM; in assay [3] it was 412 nM; in assay [4] it was 1.8 nM; in assay [5], 4.8 nM.

Turning to `CC(=O)OC1C(=O)C2(C)C(O)CC3OCC3(OC(C)=O)C2C(OC(=O)C=C(C)C)C2(O)CC(OC(=O)C(O)C(C=C(C)C)NC(=O)OC(C)(C)C)C(C)=C1C2(C)C` (stereo not given), the IC50 came to 0.9 nM in assay [1]; 1.4 nM in assay [2]; 38 nM in assay [3]; 0.5 nM in assay [4]; 0.9 nM in assay [5].

On to `CC(=O)OC1C(=O)C2(C)C(O)CC3OCC3(OC(C)=O)C2C(OC(=O)C2CCCCC2)C2(O)CC(OC(=O)C(O)C(NC(=O)OC(C)(C)C)C3CCCCC3)C(C)=C1C2(C)C` (stereo not given), for which the IC50 in assay [1] is 49 nM; in assay [2], 59 nM; in assay [3] it was 591 nM; in assay [4], 10 nM; in assay [5], 43 nM.
